Compound activity deposited in PubChem by several laboratories.
DNMT1 inh – human DNMT1 methyltransferase inhibitors, primary screen, biochemical, molecular beacon, fluorescence, HinP1I cleavage, uHTS; 360,000 tested, 0.83% active; AID 588458, 2011; inhibition (reported as % activation of signal), % at 10 µM; DNA (cytosine-5)-methyltransferase 1 (Homo sapiens), P26358; in the data active means inhibition above about 50%
SUMO1-SIM PPI – modulators of SUMO1 protein-protein interactions, primary screen, biochemical, uHTS. Small ubiquitin-related modifier 1 (Homo sapiens), P63165. SUMO1 binding to a labelled peptide, TR-FRET, 1 h. inhibition, % at 20 µM. 360,000 tested, 0.33% active; in the data active means inhibition above about 37%
Target sequence (P63165 whole entry, looked up): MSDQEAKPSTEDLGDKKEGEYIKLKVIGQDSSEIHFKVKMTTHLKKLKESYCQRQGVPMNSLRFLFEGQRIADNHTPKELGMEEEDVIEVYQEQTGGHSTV
GRK2 aptamer HTS – compounds blocking aptamer binding on GRK2 – biochemical, human GRK2, bead flow cytometry, HTS, primary screen. AID 488847, 2010. inhibition of aptamer binding, % at 10 µM. FAM-aptamer displacement from GRK2. 330,000 tested, 0.59% active. Beta-adrenergic receptor kinase 1 (Homo sapiens), P25098;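 active means inhibition of aptamer binding above 40%, roughly 3 SD of noise, on plates passing a quality check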;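 further: median bead fluorescence of bound FAM aptamer so fluorescent compounds give negative values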
Scp1 inh – Scp-1 phosphatase inhibitors, primary screen, biochemical, colorimetric, uHTS; 340,000 tested, 0.88% active; inhibition, % at 20 µM; Recombinant Scp1, phosphopeptide, malachite green phosphate absorbance; AID 493091, 2011; Carboxy-terminal domain RNA polymerase II polypeptide A small phosphatase 1 (Homo …;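 active means inhibition above about 50% at 20 µM, limit read from the data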
Target sequence (Q9GZU7 76-261 limits assumed): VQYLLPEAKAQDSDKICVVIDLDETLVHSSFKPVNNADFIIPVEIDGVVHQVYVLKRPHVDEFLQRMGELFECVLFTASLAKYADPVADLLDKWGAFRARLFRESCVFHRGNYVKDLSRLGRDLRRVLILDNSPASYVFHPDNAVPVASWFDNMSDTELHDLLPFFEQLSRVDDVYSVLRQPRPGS
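Assay system: SCP-1 catalytic fragment, aa 76-261 | Buffer or medium: Tris acetate buffer pH 5.5 with MgCl2 and Tween-20 | Compound: One concentration, 20 µM, with 1.0% DMSO | Also added: Phospho 17-mer peptide substrate | Signal: Absorbance at 630 nm | Incubation: 45 min enzyme reaction at room temperature | Measure: % inhibition of SCP-1 phosphate liberation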
LMPTP block – LMPTP phosphatase inhibitors, primary screen, biochemical, fluorescence intensity, uHTS | Low molecular weight phosphotyrosine protein phosphatase (Homo sapiens), P24666 | recombinant LMPTP-A, OMFP fluorogenic substrate | inhibition, % at 20 µM | 360,000 tested, 0.22% active | AID 651560, 2012;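 active means compounds that cut the enzyme signal by at least half of the control window in the single-dose screen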
Target sequence (P24666 whole entry, looked up): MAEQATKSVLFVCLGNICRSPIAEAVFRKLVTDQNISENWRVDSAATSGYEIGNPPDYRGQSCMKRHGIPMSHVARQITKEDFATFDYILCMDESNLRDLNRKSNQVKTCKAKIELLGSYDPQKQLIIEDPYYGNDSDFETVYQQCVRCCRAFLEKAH
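Assay system: LMPTP-A enzyme. Input: 0.625 nM LMPTP-A final. Probe or stimulus: 400 µM OMFP. Compound dosing: single 20 µM dose. Schedule: 50 min dark incubation at room temperature. Detection: fluorescence intensity of OMFP turnover product. Read-out: percent inhibition versus substrate-only and uninhibited controls. Benchmarks: no-enzyme low control, uninhibited high control.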
STEP inh – STEP phosphatase inhibitors, primary screen, biochemical, fluorescence intensity, uHTS; recombinant STEP, OMFP fluorogenic substrate; 360,000 tested, 0.25% active; Tyrosine-protein phosphatase non-receptor type 5 (Homo sapiens), P54829; inhibition, % at 20 µM;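 active means inhibition at 20 µM, scaled per plate between control wells, above about 37%, limit read from the data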
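medium = Bis-Tris buffer pH 6.0, 2.5 mM DTT, 0.005% Tween 20 | test system = STEP (striatal-enriched tyrosine phosphatase) enzyme, cell-free | measure = normalized % inhibition | compound dosing = 20 µM, 1% DMSO | also added = 25 µM OMFP | schedule = reaction 20 min, ambient temperature | measured by = fluorescence read at 480 nm ex / 540 nm em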
Scp1 confirm – Scp-1 phosphatase inhibitors, retest, confirmation, biochemical, colorimetric, single concentration. shares compounds with Scp1 inh. recombinant SCP-1 catalytic domain, phosphate release, malachite green absorbance. inhibition, % at 20 µM. 2,500 tested, 61% active. AID 540281, 2011
MG interference – colorimetric readout interference by compounds, confirmation, artefact control for Scp-1 inhibitor project, biochemical, single concentration; shares compounds with Scp1 inh; Colorimetric interference counterscreen, malachite green absorbance 630 nm; apparent inhibition (interference), % at 20 µM; 2,500 tested, under 10 active; AID 540313, 2011;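 further: compounds added after enzyme reaction finished so only phosphate colour detection is probed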
Scp-1 Tm shift – Scp-1 binding by thermal shift, confirmation, orthogonal assay for Scp-1 inhibitor project, biophysical, differential scanning fluorimetry; 1,500 tested, 25% active; shares compounds with Scp1 inh; AID 540329, 2011; Recombinant SCP1, Sypro Orange thermal shift Tm; thermal shift relative to vanadate control, % at 40 µM;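 active means substances whose mean melting-temperature shift, as a percentage of the reference inhibitor's shift, reaches about 5.3%, limit read from the data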
DNMT1 confirm – DNMT1 methyltransferase inhibitor retest, confirmation, biochemical, molecular beacon, fluorescence, single concentration; shares compounds with DNMT1 inh; DNMT1 molecular beacon HinP1I cleavage; inhibition, % at 10 µM; 2,300 tested, 8% active;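 active means average inhibition of at least 30% in the single-concentration confirmation test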
DNMT1 interf – counter-screen for DNMT1 inhibitors: spectral interference. shares compounds with DNMT1 inh. DNMT1 molecular beacon spectral interference counterscreen, fluorescence 485/520. activation (fluorescence interference), % at 10 µM. 2,300 tested, 1% active;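 active means activation of at least 30% at 10 µM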;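 further: DNMT1 catalytic domain with a HinP1I cleavage step and a FAM/dabcyl DNA beacon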
Hits are given with their value; n = inactive; x = no result given. Sampled rows, rich in hits. Any-hit rate of the full collection: about 2.2%.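 How the source made its calls, unless noted: active means inhibition of at least 30% at 20 µM; inactive means the rest.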

SMILES | DNMT1 inh | SUMO1-SIM PPI | GRK2 aptamer HTS | Scp1 inh | LMPTP block | STEP inh | Scp1 confirm | MG interference | Scp-1 Tm shift | DNMT1 confirm | DNMT1 interf
CC1(CO)CCCC1NCCNC1CCCC1(C)CO (stereo not drawn) | n | n | x | x | n | n | x | x | x | x | x
CCOC(=O)C1(C)CCCN(C(=O)c2cccc3ccccc23)C1 (stereo not drawn) | n | n | x | x | n | n | x | x | x | x | x
CCn1c(CC(=O)Nc2ccccc2)n[nH]c1=S | 82 | n | n | n | n | n | x | x | x | n | n
CC[C@@]1(C(=O)OC)N[C@H](CN(C)C(=O)Nc2ccc(OC)cc2)[C@@H]2C(=O)N(C)C(=O)[C@@H]21 | n | n | n | n | n | n | x | x | x | x | x
COc1ccc(OC)c([N+](=O)[O-])c1C(N)=O | 75 | n | n | 68 | n | n | 62 | n | n | n | n
CCOc1ccc(Br)cc1/C=N/O | n | n | n | n | n | n | x | x | x | x | x
CCOc1cc(/C=N/Nc2ccccc2Cl)ccc1OCC(=O)O | 58 | n | n | 54 | n | n | n | n | x | n | n
O=C1Nc2ccc(S(=O)(=O)NCc3ccco3)c3cccc1c23 | 63 | n | n | 56 | n | n | 70 | n | n | n | 78
Cc1ccccc1Nc1nnc(SCC(=O)NC(=O)NCc2ccco2)s1 | 90 | n | n | 84 | n | n | 61 | n | n | n | n
CC(=O)Nc1cc(=O)c2cccnc2[nH]1 | 63 | n | x | 82 | 64 | n | 61 | n | n | n | n
CC(C)(C)c1ccc(C(O)c2ncc(-c3ccc(F)cc3)[nH]2)cc1 (stereo not drawn) | n | n | x | x | n | n | x | x | x | x | x
CCOc1ccc2nc(NC(=O)CSc3nnnn3C3CCCCC3)sc2c1 | n | n | n | n | n | n | x | x | x | x | x
N#Cc1nc(-c2ccc(OCc3ccc(Cl)cc3)cc2)oc1N1CCC(C(N)=O)CC1 | 67 | 71 | n | n | n | n | x | x | x | n | n
CC1(C(=O)Nc2ccc3c(c2)OCCO3)CN(S(C)(=O)=O)CC(=O)N1CCc1ccccc1 (stereo not drawn) | x | n | x | x | n | x | x | x | x | x | x
Cc1nnc(SCC(=O)NC(=O)NCc2ccco2)n1Cc1ccccc1 | 66 | n | n | 87 | n | n | 63 | n | n | n | n
CCOC(=O)C1=C(COC(=O)/C=C/c2ccco2)NC(=O)NC1C (stereo not drawn) | 72 | n | n | 66 | n | n | 55 | n | n | n | n
O=C(N/N=C/c1ccc2c(c1)OCO2)c1cc(-c2ccco2)nc2ccccc12 | 72 | n | x | 67 | n | n | 46 | n | n | n | n
O=[N+]([O-])c1cc(S(=O)(=O)Nc2ccccc2)ccc1NCc1ccccc1 | n | n | n | n | n | n | x | x | x | x | x
Cc1ccc2nc(C(C)(C)C)c(Cc3cccc(F)c3)n2c1 | n | n | x | x | n | n | x | x | x | x | x
CCOC(=O)c1c(C)[nH]c(C(=O)N/N=C\c2ccccc2O)c1C | n | n | n | n | n | n | x | x | x | x | x
COC(=O)c1ccc(/C=N/NC(=O)c2cccc(F)c2)cc1 | n | n | n | 87 | n | n | 48 | n | n | x | x
CN(CC(=O)Nc1ccc(F)cc1)C(=O)c1cc(-c2ccco2)nc2ccccc12 | 84 | n | n | 70 | n | n | 62 | n | 8.9 | n | n
COc1ccc(N=Cc2oc3ccc4ccccc4c3c2O)cc1 | 60 | n | n | n | n | n | x | x | x | n | n
O=C(CSc1ccsc1[N+](=O)[O-])Nc1cc(F)ccc1F | 70 | n | x | 72 | n | n | 66 | n | 8.1 | n | n
C=C(C)C(=O)Nc1cccc(C2=NOC3(C2)C[C@H](C(N)=O)N(C(=O)c2ccccc2C(=O)c2ccccc2)C3)c1 (stereo partly drawn) | 97 | 92 | 91 | 84 | n | n | 78 | n | n | x | x
SMILES | DNMT1 inh | SUMO1-SIM PPI | GRK2 aptamer HTS | Scp1 inh | LMPTP block | STEP inh | Scp1 confirm | MG interference | Scp-1 Tm shift | DNMT1 confirm | DNMT1 interf
CC(=O)Nc1ccc(N=Cc2c(O)c(C(=O)Nc3ccccc3)cc3ccccc23)cc1 | x | x | n | n | x | x | x | x | x | x | x
CCCNC(=O)C1(C)CCN(C(=O)c2cccnc2Oc2ccccc2)C1 (stereo not drawn) | n | n | x | x | n | n | x | x | x | x | x
Cc1c(C)c2ccc(OCC(=O)N[C@@H](Cc3ccccc3)C(=O)O)cc2oc1=O | n | n | n | n | n | n | x | x | x | x | x
COC(=O)c1ccc(C)c(NC(=O)CCSc2ccc(C)cc2)c1 | n | n | n | n | n | n | x | x | x | x | x
Cc1cccnc1C(NC(=O)C1CCN(Cc2ccc3ccccc3n2)CC1)c1ccc(Cl)cc1 (stereo not drawn) | n | n | x | x | n | n | x | x | x | x | x
N#Cc1c2nc3ccccc3nc2n2cc(NC(=O)c3ccc(F)cc3)ccc12 | 103.1 | n | x | n | n | n | x | x | x | n | n
O=C(CSc1nnc(Nc2ccccc2F)s1)NCc1ccco1 | 76 | n | x | 83 | n | n | 63 | n | n | n | n
O=C(CSc1nccc(=O)[nH]1)NCc1ccco1 | 77 | n | n | 93 | n | n | 69 | n | n | n | n
O=C(O)c1cc(-c2ccco2)nc2cc3ccccc3cc12 | 76 | 38 | n | 91 | n | n | 34 | n | n | n | n
O=C(CSc1nnc(SCc2ccccc2)s1)N/N=C/C=C/c1ccco1 | 98 | n | n | 83 | n | n | x | x | x | n | n
